Laboratory results reported in ChEMBL document CHEMBL5150021, “Identification of 5-(Aryl/Heteroaryl)amino-4-quinolones as Potent Membrane-Disrupting Agents to Combat Antibiotic-Resistant Gram-Positive Bacteria” (J Med Chem, 2022).
Values after ≈ are worked out from the molar mass of the structure shown. Active and inactive are the calls of the source. The rule behind the calls is not given here.

How the values were obtained:
[1] = system: Staphylococcus epidermidis; assay: Antibacterial activity against Staphylococcus epidermidis NIF104008 assessed as inhibition of bacterial growth incubated for 24 hrs by CLSI based method; type: functional
Summary of the method: (§1)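 Broth microdilution per CLSI. Equal volume of twofold serial compound dilutions added. Incubated stationary at 37 °C for 24 h. MIC taken as lowest concentration giving complete inhibition of visible growth. Oxacillin control for Gram-positives, ceftriaxone for Gram-negatives.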

Escherichia coli = assay: Antibacterial activity against Escherichia coli DHMC-1 assessed as inhibition of bacterial growth incubated for 24 hrs by CLSI based method; type: functional; summary of the method: as §1
Vero [2] = assay: Cytotoxicity against African green monkey Vero cells assessed as increase in LDH release at 0.47 to 30 uM incubated for 24 hrs; type: toxicity, cell-based; conditions: chlorocebus sabaeus, dose 0.47-30 µM
Summary of the method: (§2)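 Confluent Vero cells (maintained in RPMI 1640 + 10% FBS, 37 °C, 5% CO2) exposed to compound at 0.47–30 μM (twofold dilutions) in serum-free medium for 24 h at 37 °C. LDH in supernatant is measured colorimetrically at 490 nm and expressed as percent of 2% detergent positive control.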

Cell membrane [3] = assay: Induction of cell membrane damage in Staphylococcus aureus USA300 assessed as cross-wall-septum formation with reduced splitting at 1 times MIC measured after 10 mins by TEM analysis; type: subcellular
Staphylococcus aureus [4] = assay: Antibacterial activity against methicillin-resistant Staphylococcus aureus NRS71 assessed as inhibition of bacterial growth incubated for 24 hrs by CLSI based method; type: functional; summary of the method: as §1
Enterococcus faecalis [5] = assay: Antibacterial activity against Enterococcus faecalis DHMC #1 assessed as inhibition of bacterial growth incubated for 24 hrs by CLSI based method; type: functional; summary of the method: as §1
Staphylococcus aureus [6] = assay: Antibacterial activity against methicillin-resistant Staphylococcus aureus N315 assessed as inhibition of bacterial growth incubated for 24 hrs by CLSI based method; type: functional; summary of the method: as §1
Enterobacter cloacae = assay: Antibacterial activity against Enterobacter cloacae ND-21 assessed as inhibition of bacterial growth incubated for 24 hrs by CLSI based method; type: functional; summary of the method: as §1
Staphylococcus aureus [7] = assay: Antibacterial activity against methicillin-resistant Staphylococcus aureus MW2 assessed as inhibition of bacterial growth incubated for 24 hrs by CLSI based method; type: functional; summary of the method: as §1
Cell membrane [8] = assay: Induction of cell membrane damage in Staphylococcus aureus USA300 assessed as mesosome-like membrane inclusions at 1 times MIC measured after 1 hrs by TEM analysis
Summary of the method: (§3)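 Fixed in glutaraldehyde/paraformaldehyde in cacodylate pH 7.4, post-fixed with osmium tetroxide, stained with uranyl acetate, resin-embedded, thin-sectioned and imaged by TEM.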

Cell membrane [9] = assay: Induction of cell membrane damage in Staphylococcus aureus USA300 assessed as membrane wrinkling at 1 times MIC measured after 1 hrs by TEM analysis; summary of the method: as §3
Staphylococcus aureus [10] = assay: microbe, parasite or virus in culture; conditions: USA300 FPR3757, 24 h
Cell membrane [11] = assay: Induction of cell membrane damage in Staphylococcus aureus USA300 assessed as bulging of the septum at 1 times MIC measured after 1 hrs by TEM analysis; summary of the method: as §3
Staphylococcus aureus [12] = assay: Antibacterial activity against community-associated methicillin-resistant Staphylococcus aureus USA300 FPR3757 assessed as inhibition of bacterial growth incubated for 24 hrs by CLSI based method; type: functional
Summary of the method: (§4)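 It was mixed 1:1 with twofold serial compound dilutions and incubated stationary at 37 °C for 24 h. MIC was the lowest concentration giving complete inhibition of observable growth, with an oxacillin control.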

[13] = system: Staphylococcus epidermidis; assay: Antibacterial activity against Staphylococcus epidermidis NIF104003 assessed as inhibition of bacterial growth incubated for 24 hrs by CLSI based method; type: functional; summary of the method: as §1
[14] = Protein binding in human plasma at […] incubated for 4 hrs under shaking condition by LC-MS/MS based equilibrium dialysis method; type: ADME, cell-free
Summary of the method: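 Rapid equilibrium dialysis (8k MWCO). Compound is spiked into human plasma at 10 μg/mL and dialysed against DPBS pH 7.4 with shaking for 4 h at 37 °C. Matrices are matched, proteins precipitated with methanol containing internal standard, and both chambers quantified by LC-MS/MS against a calibration curve. Percent free and bound are calculated from chamber concentrations.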

Enterococcus faecium [15] = assay: Antibacterial activity against Enterococcus faecium DHMC #1 assessed as inhibition of bacterial growth incubated for 24 hrs by CLSI based method; type: functional; summary of the method: as §1
Staphylococcus aureus [16] = assay: Antibacterial activity against methicillin-resistant Staphylococcus aureus COL assessed as inhibition of bacterial growth incubated for 24 hrs by CLSI based method; type: functional; summary of the method: as §1
Klebsiella pneumoniae = assay: Antibacterial activity against Klebsiella pneumoniae 7117 assessed as inhibition of bacterial growth incubated for 24 hrs by CLSI based method; type: functional; summary of the method: as §1
Staphylococcus aureus [17] = assay: Antibacterial activity against methicillin resistant Staphylococcus aureus FPR3757 assessed as inhibition of bacterial growth incubated for 24 hrs in presence of 10% FBS by CLSI based method; type: functional
Summary of the method: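 CLSI broth microdilution against MRSA FPR3757 (USA300) in Mueller–Hinton broth supplemented with 10% serum (fetal bovine or mouse). Inoculum 10⁶ CFU/mL with twofold serial compound dilutions, stationary incubation at 37 °C for 24 h. MIC read as lowest concentration with complete inhibition of visible growth.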

Erythrocyte = assay: Hemolytic activity in sheep erythrocytes at 32 ug/ml incubated for 1 hr; type: toxicity, cell-based, Ovis aries; conditions: dose 32 µg/ml
Summary of the method: (§5)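 4% sheep erythrocytes mixed 1:1 with twofold serial compound dilutions in PBS, incubated stationary 1 h at 37 °C, then centrifuged at 500g for 5 min. Supernatant A540 is measured and percent hemolysis is calculated relative to DMSO vehicle (0%) and Triton X-100 (100%). Triplicate, mean ± SD.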

Enterococcus faecium [18] = assay: Antibacterial activity against Enterococcus faecium ATCC19579 assessed as inhibition of bacterial growth incubated for 24 hrs by CLSI based method; type: functional; summary of the method: as §1
Enterococcus faecalis [19] = assay: Antibacterial activity against Enterococcus faecalis ATCC700802 assessed as inhibition of bacterial growth incubated for 24 hrs by CLSI based method; type: functional; summary of the method: as §1
Vero [20] = assay: Cytotoxicity against African green monkey Vero cells assessed as increase in LDH release at 30 uM incubated for 24 hrs relative to control; type: toxicity, cell-based; conditions: chlorocebus sabaeus; summary of the method: as §2
Staphylococcus aureus [21] = assay: Antibacterial activity against methicillin resistant Staphylococcus aureus FPR3757 assessed as inhibition of bacterial growth incubated for 24 hrs by CLSI based method; type: functional; conditions: read-out: MIC100; summary of the method: as §4
Candida albicans = assay: Antifungal activity against Candida albicans SC5314 assessed as inhibition of bacterial growth incubated for 24 hrs by CLSI based method; type: functional
Summary of the method: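 Broth microdilution per CLSI. It is mixed 1:1 with twofold serial compound dilutions and incubated stationary at 35 °C for 24 h. MIC is read as the lowest concentration with no observable growth.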

[22] = Kinetic aqueous solubility of the compound in DPBS at pH 7.4 at 100 ug/ml measured after 6 hrs by LC-MS/MS analysis; type: physicochemical; conditions: DPBS, pH 7.4, dose 100 µg/ml, read-out: Kinetic_solubility
[23] = Cytotoxicity against sheep erythrocytes assessed as reduction in cell viability; type: toxicity, cell-based, Ovis aries, Erythrocyte; summary of the method: as §5
[24] = Therapeutic index, ratio of CC50 for Cytotoxicity against sheep erythrocytes to MIC for antibacterial activity against methicillin resistant Staphylococcus aureus FPR3757; type: toxicity
Summary of the method: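 Ratio of erythrocyte CC50 to MRSA FPR3757 MIC. For hemolysis, 4% washed sheep erythrocytes were mixed 1:1 with twofold compound dilutions in PBS and incubated 1 h at 37 °C. Supernatant A540 was read after centrifugation and normalized between DMSO and Triton X-100 (100% lysis). Triplicates. Highest concentration tested: 32 μg/mL.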

Structure (SMILES): O=c1cc(C(F)(F)F)[nH]c2cc(C(F)(F)F)cc(N[C@H]3CC[C@H](C(F)(F)F)CC3)c12
- MIC [1]: 0.125 µg/mL (≈ 0.28 µM)
- MIC (Escherichia coli): > 128 µg/mL
- Activity (Vero [2]): Non-Toxic
- Activity (Cell membrane [3]): Active
- MIC (Staphylococcus aureus [4]): 0.0625 µg/mL (≈ 0.14 µM)
- MIC (Enterococcus faecalis [5]): 0.125 µg/mL (≈ 0.28 µM)
- MIC (Staphylococcus aureus [6]): 0.125 µg/mL (≈ 0.28 µM)
- MIC (Enterobacter cloacae): > 128 µg/mL
- MIC (Staphylococcus aureus [7]): 0.125 µg/mL (≈ 0.28 µM)
- Activity (Cell membrane [8]): Active
- Activity (Cell membrane [9]): Active
- MBC (Staphylococcus aureus [10]): 4 µg/mL (≈ 8.96 µM)
- Activity (Cell membrane [11]): Active
- MIC (Staphylococcus aureus [12]): 0.5 µg/mL (≈ 1.12 µM)
- MIC [13]: 0.125 µg/mL (≈ 0.28 µM)
- PPB [14]: 99.9%
- MIC (Enterococcus faecium [15]): 0.25 µg/mL (≈ 0.56 µM)
- MIC (Staphylococcus aureus [16]): < 0.06 µg/mL
- MIC (Klebsiella pneumoniae): > 128 µg/mL
- MIC (Staphylococcus aureus [17]): 4 µg/mL
- Activity (Erythrocyte): Non-Toxic
- MIC (Enterococcus faecium [18]): 0.25 µg/mL (≈ 0.56 µM)
- MIC (Enterococcus faecalis [19]): 2 µg/mL (≈ 4.48 µM)
- Activity (Vero [20]): 20%
- MIC (Staphylococcus aureus [21]): 0.125 µg/mL (≈ 0.28 µM)
- MIC (Candida albicans): > 256 µg/mL

Structure (SMILES): O=c1cc(C(F)(F)F)[nH]c2cc(C(F)(F)F)cc(Nc3ccc(F)cn3)c12
- Activity (Vero [2]): Non-Toxic
- solubility kinetic at 6 h [22]: 1 µg/mL (≈ 2.56 µM)
- PPB [14]: 99.8%
- Activity (Vero [20]): 20%
- MIC (Staphylococcus aureus [21]): 0.125 µg/mL (≈ 0.319 µM)

Structure (SMILES): O=c1cc(C(F)(F)F)[nH]c2cc(C(F)(F)F)cc(Nc3ccc(Cl)c(Cl)c3)c12
- CC50 [23]: > 32 µg/mL
- selectivity ratio [24]: > 500
- Activity (Erythrocyte): Non-Toxic
- MIC (Staphylococcus aureus [21]): < 0.0625 µg/mL
